According to ChEMBL document CHEMBL4619802, “Discovery and Characterization of Pure RhlR Antagonists against Pseudomonas aeruginosa Infections” (J Med Chem, 2020):
Calls of active or inactive are those of the source. The calls are words filed in the database; no cut-off is given here.

Legend:
Pseudomonas aeruginosa [1] = assay: Effect on pqsR expression in Pseudomonas aeruginosa harboring RhlR mutant up to 10 uM after 24 hrs by RT-qPCR method; assay type: functional, organism-based
How it was run: (§1)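 P. aeruginosa overnight culture (OD595 = 1.0) was diluted 1:20 in AB medium (pH 7.5) with compounds or controls at 0–10 µM. It was grown statically in borosilicate bottles at 37 °C for 24 h, and biofilm cells were collected. Total RNA was extracted with TRI reagent. SYBR-based RT-qPCR used QS gene primers: 95 °C 10 s, then 40 cycles of 95 °C 10 s and 60 °C 10 s.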

Pseudomonas aeruginosa [2] = assay: Downregulation of phzC1 expression in Pseudomonas aeruginosa harboring RhlR mutant up to 10 uM after 24 hrs by RT-qPCR method; assay type: functional, organism-based; how it was run: as §1
Pseudomonas aeruginosa [3] = assay: Effect on pycocyanin production in Pseudomonas aeruginosa harboring RhlR mutant at 10 uM after 24 hrs by […]; assay type: functional, organism-based
How it was run: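 P. aeruginosa overnight culture (OD595 = 1.0) was diluted 1:100 in AB medium with compounds or controls at 0–10 µM and grown at 37 °C for 24 h. Pyocyanin was extracted from the supernatant with 50% TFA at 37 °C for 1 h, then filtered. It was quantified by C18 HPLC (99:1 water/TFA, 0.5 mL/min, 25 °C) as peak height at the 20 min retention time.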

[4] = molecular target: T1, Transcriptional regulator MvfR (Pseudomonas aeruginosa PA14) (UniProt A0A072ZLE6); assay: Agonist activity at Pseudomonas aeruginosa PqsR expressed in Escherichia coli DH5alpha at 0.1 to 10 uM incubated for 1.5 hrs by luminescence reporter gene assay
T1 sequence (whole entry): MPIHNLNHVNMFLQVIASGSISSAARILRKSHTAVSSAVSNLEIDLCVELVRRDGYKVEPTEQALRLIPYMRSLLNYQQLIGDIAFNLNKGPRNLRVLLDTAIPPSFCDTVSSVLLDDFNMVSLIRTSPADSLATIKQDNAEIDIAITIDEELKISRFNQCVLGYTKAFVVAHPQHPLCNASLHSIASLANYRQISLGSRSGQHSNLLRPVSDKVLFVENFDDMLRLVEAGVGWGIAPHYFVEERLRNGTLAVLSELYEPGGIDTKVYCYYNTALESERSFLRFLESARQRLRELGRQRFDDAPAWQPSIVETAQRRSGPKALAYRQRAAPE

[5] = molecular target: T2, Transcriptional activator protein LasR (Pseudomonas aeruginosa (strain ATCC 15692 / PAO1 / 1C / PRS 101 / LMG12228)) (UniProt P25084); assay: Agonist activity at Pseudomonas aeruginosa LasR expressed in Escherichia coli DH5alpha at 0.1 to 10 uM incubated for 1.5 hrs by luminescence reporter gene assay
T2 sequence (whole entry): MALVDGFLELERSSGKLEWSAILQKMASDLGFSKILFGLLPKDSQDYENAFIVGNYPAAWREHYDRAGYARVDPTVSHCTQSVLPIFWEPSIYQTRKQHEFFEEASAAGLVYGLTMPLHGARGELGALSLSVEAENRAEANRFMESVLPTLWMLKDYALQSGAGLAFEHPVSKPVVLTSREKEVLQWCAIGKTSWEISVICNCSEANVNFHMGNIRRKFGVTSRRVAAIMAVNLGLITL

Pseudomonas aeruginosa [6] = assay: Downregulation of rhlA expression in Pseudomonas aeruginosa harboring RhlR mutant up to 10 uM after 24 hrs by RT-qPCR method; assay type: functional, organism-based; how it was run: as §1
Pseudomonas aeruginosa [7] = assay: Effect on extracellular polymeric substance in biofilm of Pseudomonas aeruginosa assessed as reduction in protein level at 10 uM relative to control; assay type: functional; set-up: scale not given: the % may be the effect or the level left
How it was run: (§2)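 Biofilm scraped from drip-flow reactor slides and resuspended in 0.01 M KCl. Sonicated 4 cycles of 5 s on/5 s off, supernatant filtered through 0.22 µm. Protein by Lowry/Folin, read at OD750. Carbohydrate by sulfuric acid 30 min then 5% phenol at 90 °C for 5 min, read at OD490. Each divided by OD595.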

Pseudomonas aeruginosa [8] = assay: Effect on lasB expression in Pseudomonas aeruginosa harboring RhlR mutant up to 10 uM after 24 hrs by RT-qPCR method; assay type: functional, organism-based; how it was run: as §1
Pseudomonas aeruginosa [9] = assay: Antibacterial activity against Pseudomonas aeruginosa infected in Tenebrio molitor larvae assessed as larvae survival at 10 uM incubated for 20 days and measured every 5 days; assay type: functional
How it was run: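 P. aeruginosa overnight culture (OD595 = 1.0) was centrifuged, and the supernatant passed through a 0.22 µm filter. 10 µL was injected into T. molitor larvae by syringe needle, with compounds or controls at 0–10 µM. Larvae were kept in Petri dishes at 25 °C for 20 days, and mortality was scored every 5 days.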

[10] = molecular target: T1, Transcriptional regulator MvfR (Pseudomonas aeruginosa PA14); assay: Antagonist activity at Pseudomonas aeruginosa PqsR expressed in Escherichia coli DH5alpha at 0.1 to 10 uM incubated for 1.5 hrs by luminescence reporter gene assay
Pseudomonas aeruginosa [11] = assay: Effect on lasR expression in Pseudomonas aeruginosa harboring RhlR mutant up to 10 uM after 24 hrs by RT-qPCR method; assay type: functional, organism-based; how it was run: as §1
Pseudomonas aeruginosa [12] = assay: Antibacterial activity against Pseudomonas aeruginosa assessed as bacterial growth at 10 uM incubated for 24 hrs relative to control; assay type: functional
How it was run: (§3)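 P. aeruginosa overnight culture (OD595 1.0) diluted 1:20 in AB medium (pH 7.5, 1% glucose, casamino acids, arginine) with compound, in borosilicate bottles, 37 °C for 24 h without shaking. Growth taken as OD595 of the suspended culture. Attached cells washed twice with PBS, stained with 0.1% crystal violet for 10 min, dye eluted in ethanol and read at 545 nm.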

Pseudomonas aeruginosa [13] = assay: Effect on extracellular polymeric substance in biofilm of Pseudomonas aeruginosa assessed as reduction in carbohydrate level at 10 uM relative to control; assay type: functional; set-up: scale not given: the % may be the effect or the level left; how it was run: as §2
Pseudomonas aeruginosa [14] = assay: Downregulation of rhlA expression in biofilm of Pseudomonas aeruginosa at 10 uM after 24 hrs by RT-qPCR analysis relative to control; assay type: functional
How it was run: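 P. aeruginosa (OD595 1.0) diluted 1:20 in AB medium with compound in borosilicate bottles, 37 °C for 24 h. Total RNA extracted from biofilm cells and run by SYBR RT-qPCR with QS-gene primers. Cycling: 95 °C 10 s, then 40 cycles of 95 °C 10 s and 60 °C 10 s.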

Pseudomonas aeruginosa [15] = assay: Antibacterial activity against Pseudomonas aeruginosa assessed as bacterial growth at 100 uM incubated for 24 hrs relative to control; assay type: functional; how it was run: as §3

For `CCCC(=O)C#Cc1ccc(F)c(F)c1`, which Activity (Pseudomonas aeruginosa [1]) is on record?
Its Activity is “inactive”.

And the Activity (Pseudomonas aeruginosa [2])?
Its Activity is “Active”.

And the Activity (Pseudomonas aeruginosa [3])?
The Activity was “inactive”.

What about the Activity [4] of the same compound?
The Activity was “inactive”.

What about the Activity [5] of the same compound?
The Activity was “inactive”.

What about the Activity (Pseudomonas aeruginosa [6]) of the same compound?
The Activity was “Active”.

What about the Activity (Pseudomonas aeruginosa [7]) of the same compound?
Its Activity is 72%.

And the Activity (Pseudomonas aeruginosa [8])?
Its Activity is “inactive”.

And the survival at 10 µM (Pseudomonas aeruginosa [9])?
Its survival at 10 µM is 80%.

And the Activity [10]?
The Activity was “inactive”.

What about the Activity (Pseudomonas aeruginosa [11]) of the same compound?
The Activity was “inactive”.

What about the Activity (Pseudomonas aeruginosa [12]) of the same compound?
The Activity was 103%.

And the Activity (Pseudomonas aeruginosa [13])?
The Activity was 39%.

And the Activity (Pseudomonas aeruginosa [14])?
The Activity was 65 - 79%.

And the Activity (Pseudomonas aeruginosa [15])?
The Activity was 99%.
